ChEMBL document CHEMBL3124772, “Design, synthesis, and evaluation of conformationally restricted acetanilides as potent and selective β3 adrenergic receptor agonists for the treatment of overactive bladder” (J Med Chem, 2014)

Columns and labels:
[1] = Half life in rhesus monkey at 1 mg/kg, iv and 2 mg/kg, po; format: ADME, organism-based, Macaca mulatta; conditions: in vivo
[2] = Oral bioavailability in rhesus monkey at 2 mg/kg; format: ADME, organism-based, Macaca mulatta; conditions: in vivo
[3] = molecular target: Beta-3 adrenergic receptor (Canis lupus familiaris) (UniProt O02662); assay: Agonist activity at dog beta-3 adrenergic receptor expressed in CHO cells assessed as increase in intracellular cAMP accumulation at 10^-10 to 10^-5 M after 30 mins by time-resolved fluorescence assay relative to R-(-)isoproterenol; format: functional, cell-based
How it was run: (§1)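 CHO cells stably transfected with cloned β3-AR, harvested after 3 days subculture with enzyme-free dissociation, 6000 cells in HBSS with 5 mM HEPES, 0.1% BSA and 0.6 mM IBMX. Ligand at 10⁻¹⁰ to 10⁻⁵ M final, 30 min room temperature with labeled cAMP antibody; LANCE TR-FRET read after 1 h detection, cAMP from standard curve.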

Rattus norvegicus [4] = assay: Reduction of micturition pressure at 1.2 uM unbound plasma level in acetic acid-induced Sprague-Dawley rat bladder hyperactivity model at 10 mg/kg, iv administered as 1 to 2 hrs infusion relative to vehicle-treated control; format: functional; set-up: scale not given: the % may be the effect or the level left
[5] = molecular target: Beta-3 adrenergic receptor (Macaca mulatta) (UniProt Q28524); assay: Agonist activity at rhesus monkey beta-3 adrenergic receptor expressed in CHO cells assessed as increase in intracellular cAMP accumulation at 10^-10 to 10^-5 M after 30 mins by time-resolved fluorescence assay relative to R-(-)isoproterenol; format: functional, cell-based; how it was run: as §1
[6] = molecular target: Sodium-dependent serotonin transporter (Homo sapiens, UniProt P31645); assay: Inhibition of human SERT expressed in HEK293 cells incubated for 30 mins prior to fluorescent substrate addition measured after 30 mins by fluorescent dye uptake assay; format: cell-based
Sequence of Sodium-dependent serotonin transporter (P31645 whole entry): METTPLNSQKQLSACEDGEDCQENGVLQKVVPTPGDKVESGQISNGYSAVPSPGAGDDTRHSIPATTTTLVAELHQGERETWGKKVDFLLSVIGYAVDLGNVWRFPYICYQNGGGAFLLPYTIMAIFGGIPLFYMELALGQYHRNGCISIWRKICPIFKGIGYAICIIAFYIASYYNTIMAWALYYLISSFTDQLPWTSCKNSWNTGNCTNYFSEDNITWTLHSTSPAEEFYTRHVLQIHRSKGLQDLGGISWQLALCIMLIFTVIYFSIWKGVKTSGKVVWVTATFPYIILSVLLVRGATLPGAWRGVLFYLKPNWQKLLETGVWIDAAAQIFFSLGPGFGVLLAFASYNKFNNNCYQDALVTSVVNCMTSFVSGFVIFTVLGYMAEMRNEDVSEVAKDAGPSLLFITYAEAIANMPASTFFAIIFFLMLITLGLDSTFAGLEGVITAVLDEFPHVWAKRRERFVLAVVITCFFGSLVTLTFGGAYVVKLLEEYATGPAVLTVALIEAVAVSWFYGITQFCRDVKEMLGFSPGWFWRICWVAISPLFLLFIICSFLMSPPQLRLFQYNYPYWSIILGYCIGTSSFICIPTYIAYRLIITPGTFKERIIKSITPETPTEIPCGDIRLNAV
How it was run: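 HEK293 stably expressing human SERT, 20000 cells/well plated overnight at 37 °C, then in HBSS with 20 mM HEPES and 0.1% BSA. Compound added from 100× DMSO stock, 30 min at 37 °C, then fluorescent transporter substrate for 30 more min. Fluorescence read at 440/520 nm, normalized to DMSO (0%) and 10 μM fluoxetine (100%), four-parameter fit for IC50.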

[7] = Intrinsic clearance in monkey liver microsomes; format: ADME, Macaca mulatta, Microsome; conditions: rhesus monkey, read-out: CLH
[8] = Plasma clearance in Beagle dog at 1 mg/kg, iv and 2 mg/kg, po; format: ADME, organism-based, Canis lupus familiaris
[9] = molecular target: Beta-1 adrenergic receptor (Homo sapiens, UniProt P08588); assay: Displacement of [125I]-cyanopindolol from recombinant human beta-1 adrenergic receptor expressed in CHO cell membranes after 1 hr by scintillation counting analysis
[10] = molecular target: Beta-3 adrenergic receptor (Rattus norvegicus, UniProt P26255); assay: Agonist activity at rat beta-3 adrenergic receptor expressed in CHO cells assessed as increase in intracellular cAMP accumulation after 30 mins by time-resolved fluorescence assay; format: functional, cell-based; how it was run: as §1
[11] = Intrinsic clearance in dog liver microsomes; format: ADME, Canis lupus familiaris; conditions: read-out: CLH
Plasma [12] = assay: Unbound plasma concentration in acetic acid-induced Sprague-Dawley rat bladder hyperactivity model at 1 mg/kg, iv administered as 1 to 2 hrs infusion; format: ADME, organism-based; set-up: dose 1 mg/kg, route intravenous; conditions: in vivo
Cytochrome P450 3A4 = Cytochrome P450 3A4 (Homo sapiens, UniProt P08684); assay: Inhibition of CYP3A4 in human liver microsomes assessed as testosterone 6beta-hydroxylation; format: ADME
Sequence of Cytochrome P450 3A4 (P08684 whole entry, the tested form may be a part): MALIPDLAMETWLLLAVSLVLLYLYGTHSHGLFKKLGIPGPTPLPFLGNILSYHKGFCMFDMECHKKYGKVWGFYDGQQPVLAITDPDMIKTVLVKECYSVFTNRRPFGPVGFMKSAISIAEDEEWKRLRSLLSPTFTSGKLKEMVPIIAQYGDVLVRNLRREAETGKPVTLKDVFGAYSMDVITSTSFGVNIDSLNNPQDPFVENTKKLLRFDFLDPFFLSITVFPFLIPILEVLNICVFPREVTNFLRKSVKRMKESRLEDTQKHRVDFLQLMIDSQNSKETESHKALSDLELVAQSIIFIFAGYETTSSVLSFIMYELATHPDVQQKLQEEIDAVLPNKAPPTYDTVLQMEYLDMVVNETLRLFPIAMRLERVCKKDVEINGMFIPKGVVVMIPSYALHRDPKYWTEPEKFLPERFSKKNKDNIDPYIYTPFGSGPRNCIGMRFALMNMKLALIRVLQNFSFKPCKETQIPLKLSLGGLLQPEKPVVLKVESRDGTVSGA

Plasma [13] = assay: Unbound plasma concentration in acetic acid-induced Sprague-Dawley rat bladder hyperactivity model at 10 mg/kg, iv administered as 1 to 2 hrs infusion; format: ADME, organism-based; set-up: dose 10 mg/kg, route intravenous; conditions: in vivo
[14] = molecular target: Sodium channel protein type 5 subunit alpha (Homo sapiens, UniProt Q14524); assay: Inhibition of human NaV1.5
[15] = Half life in Sprague-Dawley rat at 1 mg/kg, iv and 2 mg/kg, po; format: ADME, organism-based; conditions: in vivo
Plasma [16] = assay: Unbound plasma concentration in acetic acid-induced Sprague-Dawley rat bladder hyperactivity model at 3 mg/kg, iv administered as 1 to 2 hrs infusion; format: ADME, organism-based; set-up: dose 3 mg/kg, route intravenous; conditions: in vivo
Cytochrome P450 2D6 = Cytochrome P450 2D6 (Homo sapiens, UniProt P10635); assay: Inhibition of CYP2D6 in human liver microsomes assessed as dextromethorphan O-demethylation; format: ADME
Sequence of Cytochrome P450 2D6 (P10635 whole entry): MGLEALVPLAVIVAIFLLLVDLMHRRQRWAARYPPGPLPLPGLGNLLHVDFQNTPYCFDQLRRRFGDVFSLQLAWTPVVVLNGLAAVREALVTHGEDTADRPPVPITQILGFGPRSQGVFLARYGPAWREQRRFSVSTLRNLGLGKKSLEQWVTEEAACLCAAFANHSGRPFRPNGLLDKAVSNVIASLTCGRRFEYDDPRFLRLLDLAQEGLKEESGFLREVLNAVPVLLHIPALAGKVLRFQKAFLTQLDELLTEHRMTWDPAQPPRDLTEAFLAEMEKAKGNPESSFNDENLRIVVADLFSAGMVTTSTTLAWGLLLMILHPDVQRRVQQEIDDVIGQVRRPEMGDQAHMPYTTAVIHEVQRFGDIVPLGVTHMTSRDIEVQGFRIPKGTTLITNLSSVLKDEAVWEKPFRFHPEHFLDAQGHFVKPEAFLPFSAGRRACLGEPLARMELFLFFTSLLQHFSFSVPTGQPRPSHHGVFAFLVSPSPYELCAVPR

[17] = Oral bioavailability in Sprague-Dawley rat at 2 mg/kg; format: ADME, organism-based; conditions: in vivo
[18] = Plasma clearance in Sprague-Dawley rat at 1 mg/kg, iv and 2 mg/kg, po; format: ADME, organism-based
[19] = Fraction unbound in Sprague-Dawley rat plasma at 1 mg/kg, iv and 2 mg/kg, po; format: ADME, organism-based; conditions: Sprague-Dawley, plasma
Cytochrome P450 2C9 = Cytochrome P450 2C9 (Homo sapiens, UniProt P11712); assay: Inhibition of CYP2C9 in human liver microsomes assessed as diclofenac alpha'-hydroxylation; format: ADME
Sequence of Cytochrome P450 2C9 (P11712 whole entry): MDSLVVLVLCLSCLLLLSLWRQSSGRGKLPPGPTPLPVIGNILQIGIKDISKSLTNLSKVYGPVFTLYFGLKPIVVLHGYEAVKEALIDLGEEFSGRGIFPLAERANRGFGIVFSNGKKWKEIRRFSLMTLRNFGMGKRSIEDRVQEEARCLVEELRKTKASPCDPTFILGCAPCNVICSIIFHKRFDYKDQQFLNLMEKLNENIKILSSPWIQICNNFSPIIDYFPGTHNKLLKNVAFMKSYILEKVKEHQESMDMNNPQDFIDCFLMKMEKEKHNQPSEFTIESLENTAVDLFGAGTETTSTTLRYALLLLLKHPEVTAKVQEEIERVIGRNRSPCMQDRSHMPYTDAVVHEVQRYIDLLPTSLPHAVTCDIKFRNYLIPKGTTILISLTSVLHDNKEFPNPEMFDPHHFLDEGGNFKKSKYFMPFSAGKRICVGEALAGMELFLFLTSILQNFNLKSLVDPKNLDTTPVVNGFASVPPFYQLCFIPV

[20] = Intrinsic clearance in human liver microsomes; format: ADME; conditions: read-out: CLH
[21] = molecular target: Beta-3 adrenergic receptor (Macaca mulatta, UniProt Q28524); assay: Agonist activity at rhesus monkey beta-3 adrenergic receptor expressed in CHO cells assessed as increase in intracellular cAMP accumulation after 30 mins by time-resolved fluorescence assay; format: functional, cell-based; how it was run: as §1
[22] = molecular target: T1, Beta-3 adrenergic receptor (Homo sapiens, UniProt P13945); assay: Agonist activity at human beta-3 adrenergic receptor expressed in CHO cells assessed as increase in intracellular cAMP accumulation at 10^-10 to 10^-5 M after 30 mins by time-resolved fluorescence assay relative to R-(-)isoproterenol; format: functional, cell-based; how it was run: as §1
[23] = Lipophilicity, log D of the compound at pH 7.3; format: physicochemical; conditions: buffer
Rattus norvegicus [24] = assay: Reduction of micturition pressure in iv dosed acetic acid-induced Sprague-Dawley rat bladder hyperactivity model administered as 1 to 2 hrs infusion; format: functional, organism-based
[25] = Fraction unbound in rhesus monkey plasma at 1 mg/kg, iv and 2 mg/kg, po; format: ADME, organism-based, Macaca mulatta
[26] = Oral bioavailability in Beagle dog at 2 mg/kg; format: ADME, organism-based, Canis lupus familiaris; conditions: in vivo
[27] = Intrinsic clearance in rat liver microsomes; format: ADME; conditions: read-out: CLH
[28] = molecular target: Voltage-dependent L-type calcium channel subunit alpha-1C (Homo sapiens, UniProt Q13936); assay: Displacement of [3H]-diltiazem from human CaV1.2
Sequence of Voltage-dependent L-type calcium channel subunit alpha-1C (Q13936 whole entry): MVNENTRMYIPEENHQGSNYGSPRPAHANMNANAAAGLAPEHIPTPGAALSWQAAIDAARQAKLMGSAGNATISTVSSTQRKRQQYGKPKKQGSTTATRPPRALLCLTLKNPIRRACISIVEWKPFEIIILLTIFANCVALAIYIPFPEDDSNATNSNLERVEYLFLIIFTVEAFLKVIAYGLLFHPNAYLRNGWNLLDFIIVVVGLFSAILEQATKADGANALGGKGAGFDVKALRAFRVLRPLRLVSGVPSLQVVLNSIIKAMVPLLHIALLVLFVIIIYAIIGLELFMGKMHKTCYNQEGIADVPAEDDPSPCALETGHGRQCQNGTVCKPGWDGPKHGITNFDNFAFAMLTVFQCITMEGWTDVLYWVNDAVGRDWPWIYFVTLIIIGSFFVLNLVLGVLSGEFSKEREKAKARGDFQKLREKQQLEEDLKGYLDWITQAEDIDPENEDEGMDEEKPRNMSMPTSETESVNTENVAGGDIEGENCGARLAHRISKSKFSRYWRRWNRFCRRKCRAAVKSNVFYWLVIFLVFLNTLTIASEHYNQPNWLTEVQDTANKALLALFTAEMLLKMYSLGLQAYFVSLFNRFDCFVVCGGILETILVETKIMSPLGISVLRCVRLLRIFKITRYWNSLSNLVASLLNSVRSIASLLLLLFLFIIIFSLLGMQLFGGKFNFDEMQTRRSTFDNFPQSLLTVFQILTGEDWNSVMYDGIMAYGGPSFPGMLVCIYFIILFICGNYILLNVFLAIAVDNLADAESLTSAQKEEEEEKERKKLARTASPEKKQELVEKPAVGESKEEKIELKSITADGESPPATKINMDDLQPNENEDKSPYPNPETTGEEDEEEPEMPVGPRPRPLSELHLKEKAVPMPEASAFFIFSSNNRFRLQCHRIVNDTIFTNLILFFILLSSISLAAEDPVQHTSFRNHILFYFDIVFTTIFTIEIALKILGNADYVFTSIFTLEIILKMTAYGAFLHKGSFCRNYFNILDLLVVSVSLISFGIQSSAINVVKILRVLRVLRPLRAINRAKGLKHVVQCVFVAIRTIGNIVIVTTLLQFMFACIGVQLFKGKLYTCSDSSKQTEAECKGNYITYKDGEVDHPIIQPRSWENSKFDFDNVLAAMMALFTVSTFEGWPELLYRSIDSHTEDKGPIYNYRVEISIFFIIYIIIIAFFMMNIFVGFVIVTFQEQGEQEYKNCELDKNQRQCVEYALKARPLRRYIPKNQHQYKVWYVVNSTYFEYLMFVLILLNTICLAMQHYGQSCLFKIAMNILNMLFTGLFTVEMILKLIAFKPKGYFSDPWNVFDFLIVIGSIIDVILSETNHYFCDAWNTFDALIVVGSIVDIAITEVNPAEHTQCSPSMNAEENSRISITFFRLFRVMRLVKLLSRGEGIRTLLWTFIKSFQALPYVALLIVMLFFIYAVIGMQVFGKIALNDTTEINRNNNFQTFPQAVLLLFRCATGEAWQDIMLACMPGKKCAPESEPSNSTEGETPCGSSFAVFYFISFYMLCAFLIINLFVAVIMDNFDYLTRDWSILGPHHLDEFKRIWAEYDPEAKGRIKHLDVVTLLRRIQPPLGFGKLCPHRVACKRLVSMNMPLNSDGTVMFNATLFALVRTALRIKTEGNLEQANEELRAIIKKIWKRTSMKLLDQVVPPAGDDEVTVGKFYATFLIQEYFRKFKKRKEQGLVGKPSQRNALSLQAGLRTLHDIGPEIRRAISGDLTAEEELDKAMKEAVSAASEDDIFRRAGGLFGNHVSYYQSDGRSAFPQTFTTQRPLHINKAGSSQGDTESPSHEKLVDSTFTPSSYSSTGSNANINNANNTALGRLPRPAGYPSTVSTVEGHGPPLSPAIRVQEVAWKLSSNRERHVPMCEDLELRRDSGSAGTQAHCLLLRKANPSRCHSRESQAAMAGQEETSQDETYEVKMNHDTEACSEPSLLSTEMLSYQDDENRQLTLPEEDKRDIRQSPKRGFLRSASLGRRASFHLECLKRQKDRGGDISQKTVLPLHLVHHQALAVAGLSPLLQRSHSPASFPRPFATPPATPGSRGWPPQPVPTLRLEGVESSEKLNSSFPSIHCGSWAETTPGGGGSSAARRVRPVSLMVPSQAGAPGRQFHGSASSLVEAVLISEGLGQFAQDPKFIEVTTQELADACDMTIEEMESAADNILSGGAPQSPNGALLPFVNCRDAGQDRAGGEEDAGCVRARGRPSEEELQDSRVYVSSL

[29] = Plasma clearance in rhesus monkey at 1 mg/kg, iv and 2 mg/kg, po; format: ADME, organism-based, Macaca mulatta
[30] = Apparent permeability in MDCK2 cells; format: ADME, cell-based, Canis lupus familiaris, MDCK-II; conditions: dog, MDCK
[31] = molecular target: Beta-3 adrenergic receptor (Canis lupus familiaris, UniProt O02662); assay: Agonist activity at dog beta-3 adrenergic receptor expressed in CHO cells assessed as increase in intracellular cAMP accumulation after 30 mins by time-resolved fluorescence assay; format: functional, cell-based; how it was run: as §1
[32] = Half life in Beagle dog at 1 mg/kg, iv and 2 mg/kg, po; format: ADME, organism-based, Canis lupus familiaris; conditions: in vivo
[33] = molecular target: Beta-2 adrenergic receptor (Homo sapiens, UniProt P07550); assay: Displacement of [125I]-cyanopindolol from recombinant human beta-2 adrenergic receptor expressed in CHO cell membranes after 1 hr by scintillation counting analysis
Sequence of Beta-2 adrenergic receptor (P07550 whole entry): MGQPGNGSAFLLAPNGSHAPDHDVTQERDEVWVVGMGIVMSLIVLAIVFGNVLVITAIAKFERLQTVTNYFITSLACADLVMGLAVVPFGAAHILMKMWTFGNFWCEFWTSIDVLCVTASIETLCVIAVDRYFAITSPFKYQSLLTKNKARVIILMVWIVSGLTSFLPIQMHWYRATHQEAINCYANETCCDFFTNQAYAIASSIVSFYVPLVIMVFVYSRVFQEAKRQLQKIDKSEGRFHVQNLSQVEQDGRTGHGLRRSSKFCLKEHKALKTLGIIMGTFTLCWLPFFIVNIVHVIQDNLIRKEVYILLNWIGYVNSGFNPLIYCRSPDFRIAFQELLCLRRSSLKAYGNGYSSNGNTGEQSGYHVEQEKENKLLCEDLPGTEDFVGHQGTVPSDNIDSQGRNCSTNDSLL

[34] = molecular target: Beta-3 adrenergic receptor (Rattus norvegicus) (UniProt P26255); assay: Agonist activity at rat beta-3 adrenergic receptor expressed in CHO cells assessed as increase in intracellular cAMP accumulation at 10^-10 to 10^-5 M after 30 mins by time-resolved fluorescence assay relative to R-(-)isoproterenol; format: functional, cell-based; how it was run: as §1
[35] = molecular target: T1, Beta-3 adrenergic receptor; assay: Agonist activity at human beta-3 adrenergic receptor expressed in CHO cells assessed as increase in intracellular cAMP accumulation after 30 mins by time-resolved fluorescence assay; format: functional, cell-based; how it was run: as §1
[36] = Fraction unbound in Beagle dog plasma at 1 mg/kg, iv and 2 mg/kg, po; format: ADME, organism-based, Canis lupus familiaris
[37] = molecular target: Voltage-gated inwardly rectifying potassium channel KCNH2 (Homo sapiens, UniProt Q12809); assay: Inhibition of human ERG
Homo sapiens = species on record: Homo sapiens; assay: Selectivity ratio of IC50 for human SERT to EC50 for human beta-3 adrenergic receptor

| SMILES | Activity [3] [%] | Activity [5] [%] | IC50 [6] [µM] | IC50 [9] [µM] | EC50 [10] [µM] | IC50 (Cytochrome P450 3A4) [µM] | IC50 [14] [µM] | half-life [15] [h] | IC50 (Cytochrome P450 2D6) [µM] | bioavailability [17] [%] | clearance [18] [mL/min/kg] | fraction unbound [19] | IC50 (Cytochrome P450 2C9) [µM] | EC50 [21] [nM] | Activity [22] [%] | CLint scaled [27] [mL/min/kg] | IC50 [28] [µM] | Papp [30] [×10⁻⁶ cm/s] | IC50 [33] [µM] | EC50 [35] [µM] | other results |
| --- | --- | --- | --- | --- | --- | --- | --- | --- | --- | --- | --- | --- | --- | --- | --- | --- | --- | --- | --- | --- | --- |
| O=C(Nc1ccc(C[C@@H]2CC[C@H]([C@H](O)c3cccnc3)N2)cc1)[C@@H]1CCc2scnc21 | 82 | 98 | 0.422 | > 20 | 0.0276 | > 100 | > 30 | 2 | 78.8 | 41 | 33 | 0.19 | > 100 | 2 | 103 | < 15 | > 30 | 13 | > 20 | 0.00136 | half-life [1]: 2 h; bioavailability [2]: 8%; Activity (Rattus norvegicus [4]): 59%; CLint scaled [7]: 205 mL/min/kg; clearance [8]: 27 mL/min/kg; CLint scaled [11]: < 10 mL/min/kg; Cp(f) (Plasma [12]): 90 nM; Cp(f) (Plasma [13]): 1170 nM; Cp(f) (Plasma [16]): 260 nM; CLint scaled [20]: < 10 mL/min/kg; logD [23]: 0.9; Activity (Rattus norvegicus [24]): Dose-dependent effect; fraction unbound [25]: 1; bioavailability [26]: 67%; clearance [29]: 36 mL/min/kg; EC50 [31]: 0.005 µM; half-life [32]: 6 h; Activity [34]: 89%; fraction unbound [36]: 0.7 |
| Nc1nc2c(s1)CC[C@H]2C(=O)Nc1ccc(C[C@@H]2CC[C@H]([C@H](O)c3ccccc3)N2)cc1 | 102 | 78 | 1.22 | > 20 | 0.0013 | 86 | 5.6 | 4 | 18.3 | 6 | 50 | 0.18 | > 100 | 0.06 | 91 | 59 | > 30 | 5 | > 20 | 0.00015 | IC50 [37]: 12.7 µM; EC50 [31]: 0.00019 µM; Activity [34]: 100% |
| Cc1nc2c(s1)CC[C@H]2C(=O)Nc1ccc(C[C@@H]2CC[C@H]([C@H](O)c3cccnc3)N2)cc1 |  |  | 0.089 | > 20 |  | 41.8 | > 30 | 1 | > 100 | 46 | 25 | 0.11 | 67.2 |  | 89 | 62 | > 30 | 17 | > 20 | 0.00115 | Ratio IC50/EC50 (Homo sapiens): 77; IC50 [37]: 12 µM |
